Source: ChEMBL document CHEMBL1127418, “Novel antiproliferative agents derived from lavendustin A” (J Med Chem, 1994)
Values belong to the compound of their own block, whether it stands above or below them.

Key:
[1] = biological target: Epidermal growth factor receptor (Homo sapiens, UniProt P00533); experiment: Inhibition of EGF-R Tyrosine kinase (TK)
HaCaT = experiment: Inhibitory activity of HaCaT keratinocyte cell line; format: functional, cell-based; details: Homo sapiens
Method in brief: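 HaCaT keratinocytes kept in DMEM with 5% FCS, trypsinized and seeded at 4000 cells/0.2 mL/well. After 24 h, medium was replaced with fresh medium holding graded compound concentrations. Proliferation was read after 3–4 days by sulforhodamine B colorimetry. IC50 values are the average of at least two independent measurements.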

A-431 = experiment: Inhibition of A431 cell proliferation; details: Homo sapiens
B16 = experiment: Inhibition of B16F1 cell proliferation; details: Mus musculus
HeLa = experiment: Inhibition of HeLa cell proliferation; details: Homo sapiens
K562 = experiment: Inhibition of K562 cell proliferation; details: Homo sapiens
L1210 [2] = experiment: (§1) Inhibition of L1210 cell proliferation; details: Mus musculus
KB = experiment: Inhibition of KB cell proliferation; details: Homo sapiens
MCF7 = experiment: Inhibition of MCF-7 cell proliferation; details: Homo sapiens
LoVo = experiment: Inhibition of LOVO cell proliferation; format: functional, cell-based; details: Homo sapiens
MDA-MB-468 = experiment: Inhibition of MDA-MB-468 cell proliferation; format: functional, cell-based; details: Homo sapiens
P388 = experiment: Inhibition of P388 cell proliferation; details: Mus musculus
SCL-1 = experiment: Inhibition of SCL-1 cell proliferation; details: Homo sapiens
U-937 = experiment: Inhibition of U937 cell proliferation; format: functional, cell-based; details: Homo sapiens
SK-BR-3 = experiment: Inhibition of SK-BR-3 cell proliferation; format: functional, cell-based; details: Homo sapiens
Method in brief: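 Tumour cells grown at 37 °C without antibiotics. Harvested at exponential growth (suspension lines) or 60–90% confluence (adherent lines, trypsinized), then seeded at 1000–5000 cells/well. Cultured 3–4 days with graded compound concentrations. Proliferation read by sulforhodamine B for adherent cells or MTT for suspension cells. IC50 derived from the concentration series.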

MDA-MB-231 = experiment: cells; details: Homo sapiens
L1210 [3] = experiment: as §1; format: functional, cell-based; details: Mus musculus

Epidermal growth factor receptor, sequence (P00533 whole entry): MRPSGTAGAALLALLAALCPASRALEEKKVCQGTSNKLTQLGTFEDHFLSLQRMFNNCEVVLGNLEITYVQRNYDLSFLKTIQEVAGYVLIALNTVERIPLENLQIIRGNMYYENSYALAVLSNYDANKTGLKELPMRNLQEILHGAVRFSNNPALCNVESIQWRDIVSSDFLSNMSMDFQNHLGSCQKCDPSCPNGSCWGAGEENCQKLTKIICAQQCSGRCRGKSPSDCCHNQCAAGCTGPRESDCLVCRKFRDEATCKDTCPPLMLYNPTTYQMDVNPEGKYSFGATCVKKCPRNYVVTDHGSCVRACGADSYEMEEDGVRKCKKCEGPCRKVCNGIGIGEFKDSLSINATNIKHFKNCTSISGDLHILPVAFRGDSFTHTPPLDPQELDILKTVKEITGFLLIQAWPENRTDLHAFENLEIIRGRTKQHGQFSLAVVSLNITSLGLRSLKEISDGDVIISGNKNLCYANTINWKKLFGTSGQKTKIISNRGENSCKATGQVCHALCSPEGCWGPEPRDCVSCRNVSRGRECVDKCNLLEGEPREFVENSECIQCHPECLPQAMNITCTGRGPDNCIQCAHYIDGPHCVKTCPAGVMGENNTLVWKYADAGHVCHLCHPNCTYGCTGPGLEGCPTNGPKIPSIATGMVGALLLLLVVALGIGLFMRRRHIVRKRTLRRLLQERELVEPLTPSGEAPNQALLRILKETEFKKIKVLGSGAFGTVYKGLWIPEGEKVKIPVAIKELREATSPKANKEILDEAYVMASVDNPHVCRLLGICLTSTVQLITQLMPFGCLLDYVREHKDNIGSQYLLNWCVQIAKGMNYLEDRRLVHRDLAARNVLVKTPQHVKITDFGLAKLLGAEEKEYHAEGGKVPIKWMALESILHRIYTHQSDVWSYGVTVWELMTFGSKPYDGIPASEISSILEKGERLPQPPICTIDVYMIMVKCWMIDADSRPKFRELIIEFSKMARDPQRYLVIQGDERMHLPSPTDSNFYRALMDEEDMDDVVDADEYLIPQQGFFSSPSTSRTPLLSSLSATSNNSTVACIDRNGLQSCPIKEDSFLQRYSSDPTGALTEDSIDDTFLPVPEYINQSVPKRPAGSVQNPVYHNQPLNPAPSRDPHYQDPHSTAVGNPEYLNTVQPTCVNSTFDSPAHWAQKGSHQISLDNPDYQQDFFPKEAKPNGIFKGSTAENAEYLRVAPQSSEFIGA

IC50 [1]: 3300 nM
Structure (SMILES): O=C(O)c1cc(CCc2cc(O)ccc2O)ccc1O
IC50 (HaCaT): > 100000 nM

IC50 (A-431): 213 nM
IC50 (B16): 269 nM
IC50 [1]: > 100000 nM
IC50 (HeLa): 470 nM
IC50 (K562): 218 nM
IC50 (L1210 [2]): 415 nM
IC50 (KB): 192 nM
IC50 (MCF7): 19 nM
IC50 (LoVo): 185 nM
IC50 (MDA-MB-468): 46.5 nM
IC50 (P388): 338 nM
IC50 (U-937): 320 nM
IC50 (SK-BR-3): 31 nM
IC50 (MDA-MB-231): 428 nM
Structure (SMILES): COC(=O)c1cc(CCc2cc(OC)ccc2OC)ccc1O
IC50 (SCL-1): 383 nM
IC50 (HaCaT): 40 nM

Structure (SMILES): COC(=O)c1cc(/C=C/c2cc(OC)ccc2OC)ccc1O
IC50 (HaCaT): 5600 nM

Structure (SMILES): COc1ccc(OC)c(CCc2ccc(O)c(C(=O)O)c2)c1
IC50 (HaCaT): 4800 nM

IC50 [1]: 24400 nM
Structure (SMILES): COC(=O)c1cc(NCc2cc(O)ccc2O)ccc1O
IC50 (HaCaT): 29000 nM

Structure (SMILES): COC(=O)c1cc(CCc2cc(O)ccc2O)ccc1O
IC50 (HaCaT): 18000 nM

Structure (SMILES): COC(=O)c1cc(COc2cc(OC)ccc2OC)ccc1O
IC50 (HaCaT): 14000 nM

Structure (SMILES): COC(=O)c1cc(/C=C\c2cc(OC)ccc2OC)ccc1O
IC50 (HaCaT): 3900 nM

Structure (SMILES): COC(=O)c1cc(NCc2cc(OC)ccc2OC)ccc1O
IC50 (HaCaT): 1500 nM

IC50 [1]: > 100000 nM
Structure (SMILES): COc1ccc(OC)c(CNc2ccc(O)c(C(=O)O)c2)c1
IC50 (HaCaT): 92000 nM

Structure (SMILES): COC(=O)c1cc(CNc2cc(OC)ccc2OC)ccc1O
IC50 (HaCaT): 72000 nM

Structure (SMILES): COc1cc2c(c(OC)c1OC)-c1ccc(OC)c(=O)cc1[C@@H](NC(C)=O)CC2 [COLCHICINE]
IC50 (A-431): 14 nM
IC50 (HeLa): 18 nM
IC50 (K562): 14.1 nM
IC50 (L1210 [3]): 14.7 nM
IC50 (KB): 5.6 nM
IC50 (MCF7): 15.3 nM
IC50 (LoVo): 6 nM
IC50 (MDA-MB-468): 6.9 nM
IC50 (P388): 9.5 nM
IC50 (U-937): 5.2 nM
IC50 (SK-BR-3): 5 nM
IC50 (MDA-MB-231): 20.5 nM

IC50 [1]: 4100 nM
Structure (SMILES): O=C(O)c1cc(N(Cc2ccccc2O)Cc2cc(O)ccc2O)ccc1O [LAVENDUSTIN A]
IC50 (HaCaT): > 100000 nM

Structure (SMILES): O=C(O)c1cc(NCc2cc(O)ccc2O)ccc1O [LAVENDUSTIN C]
IC50 (HaCaT): ≥ 100000 nM
